Mdm2 MdmX PPI = disrupts the human Mdm2-MdmX interaction | O15151+Q00987 | AID 485346 | actives 3% (n = 330,000) | SaOS-2 split-luciferase Mdm2/MdmX complementation, luminescence | inhibition, % at 8 µM;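 active = inhibition of at least 50% at 8 µM in the primary screen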
Target sequence (O15151 whole entry, looked up): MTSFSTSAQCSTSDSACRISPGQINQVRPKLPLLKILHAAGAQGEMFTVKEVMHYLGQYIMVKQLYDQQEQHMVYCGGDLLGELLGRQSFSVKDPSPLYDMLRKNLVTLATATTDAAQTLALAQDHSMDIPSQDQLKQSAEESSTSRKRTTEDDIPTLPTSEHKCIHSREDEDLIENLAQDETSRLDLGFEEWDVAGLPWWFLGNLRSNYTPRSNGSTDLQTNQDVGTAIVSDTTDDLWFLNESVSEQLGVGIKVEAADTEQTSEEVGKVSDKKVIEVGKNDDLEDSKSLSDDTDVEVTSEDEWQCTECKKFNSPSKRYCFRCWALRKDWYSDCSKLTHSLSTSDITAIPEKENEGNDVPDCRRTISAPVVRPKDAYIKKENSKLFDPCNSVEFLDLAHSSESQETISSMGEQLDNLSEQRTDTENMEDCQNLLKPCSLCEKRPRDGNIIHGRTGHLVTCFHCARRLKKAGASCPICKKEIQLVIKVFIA
Target sequence (Q00987 whole entry, looked up): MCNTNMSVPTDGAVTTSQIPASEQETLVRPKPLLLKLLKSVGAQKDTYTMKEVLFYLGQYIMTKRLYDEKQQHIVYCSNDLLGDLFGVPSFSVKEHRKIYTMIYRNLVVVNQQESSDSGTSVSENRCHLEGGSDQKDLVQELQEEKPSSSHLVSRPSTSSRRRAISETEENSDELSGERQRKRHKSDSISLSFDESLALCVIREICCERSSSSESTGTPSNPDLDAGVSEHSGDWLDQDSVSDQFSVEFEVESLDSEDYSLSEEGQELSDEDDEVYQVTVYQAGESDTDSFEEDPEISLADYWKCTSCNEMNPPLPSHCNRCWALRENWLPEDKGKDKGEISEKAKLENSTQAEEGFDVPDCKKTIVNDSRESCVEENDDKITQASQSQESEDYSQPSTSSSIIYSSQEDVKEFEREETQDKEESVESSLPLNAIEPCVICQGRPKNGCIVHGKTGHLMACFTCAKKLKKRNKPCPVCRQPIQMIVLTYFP
Beta2AR agonist = agonists of human beta-2 adrenergic receptor inducing internalization. Am2.2-beta2AR cells, FAP receptor internalization, flow cytometry. response, % (no concentration beside the values). actives 0.43% (n = 340,000);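 active = response above a set limit, near 3 SD of response in nonfluorescent compounds, cut at about 42% in these data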
UPR XBP1 act = activators of adaptive arm of unfolded protein response (XBP1); CHO-XBP1 luciferase reporter, IRE1-XBP1 UPR activation, luminescence; percent of tunicamycin response, DMSO as zero; activation, % at 20 µM; actives 0.33% (n = 330,000); AID 463104;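 active = versus positive control, 20 µM dose yields 30% or more activation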;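 also: 100% = tunicamycin at 10 µg/mL and 0% = DMSO only wells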
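Material: CHO-XBP1 cells stably carrying IRE1-XBP1-driven luciferase reporter | Medium: F12 with 10% serum | Compound dosing: 20 µM single concentration, DMSO 1% | Incubation: Overnight seeding at 37 °C, 6 h compound treatment at 37 °C | Detection: Steady-Glo luminescence read | Read-out basis: % activation of reporter signal versus tunicamycin and DMSO controls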
Dynein transport = blocks dynein driven cargo transport along microtubules; actives 0.47% (n = 220,000); z-score, hits read low; 3617.4 mouse cells, GR-EGFP nuclear translocation imaging; test concentration mostly 20 µM; stimulated with dexamethasone, 1 µM; active compounds read low;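 active = plate z-score of nuclear minus cytoplasmic receptor signal below a set negative limit, without overly bright fluorescence or cell loss, cut at about -3.5 in these data, passing the limit was not always enough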;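 also: z-score of nuclear minus cytoplasmic ring GR-EGFP intensity difference per well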
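Buffer or medium: tet-free medium with charcoal-stripped serum / Also added: dexamethasone agonist, 1.0 µM final, for 30 min / Timing: induction 48 h, compound 1 h, agonist 30 min / Measured by: high-content fluorescence imaging after fixation / Read-out: nuclear-to-cytoplasmic GR-EGFP distribution per well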
UPR CHOP act = activators of apoptotic arm of unfolded protein response (CHOP); CHO-CHOP luciferase reporter, UPR activation, luminescence; percent of tunicamycin response over DMSO baseline; activation, % at 10 µM; actives 0.34% (n = 330,000);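 active = at 10 µM dose, activation of 40% or more, normalized to positive control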;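 also: 100% = tunicamycin at 10 µg/mL and 0% = DMSO alone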
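Test system: CHO-CHOP cells, stable luciferase reporter of PERK-eIF2a-CHOP signalling | Quantity: 500 CHO-CHOP cells per well | Buffer or medium: F12 plus 10% serum | Compound dosing: 10 µM single point, 0.5% DMSO | Schedule: 6 h compound treatment, 37 °C | Signal: Luciferase luminescence | Control set: Tunicamycin high control, DMSO low control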
MDM2 E3 inh = Mdm2 E3 ligase (human) inhibition | Q00987 | cell-based MDM2 ubiquitination luciferase reporter, 2 h; 0 = plate control, 100 = twice control, blank-subtracted | signal enhancement, % at 5 µM | actives 0.11% (n = 210,000) | AID 1230;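 active = signal enhancement of 30% or more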;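 also: luminescence tracks abundance of the self-degrading MDM2-luciferase fusion protein; higher signal means inhibition of MDM2 E3 ligase activity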
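Buffer or medium: Cells held in DMEM | Assay system: Stable mammalian line carrying autodegrading MDM2–luciferase fusion reporter | Quantity: 2000 cells/well | Times: 4 h settle plus 2 h compound, 37 °C | Doses: One concentration, 5 µM, with 0.2% DMSO | Technique: Luminescence with SteadyLite reagent, 15 min at room temperature | Benchmarks: Plate controls and plate blanks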
Mdm2 MdmX conf = confirmation of human Mdm2/MdmX interaction inhibitors; shares compounds with Mdm2 MdmX PPI; Mdm2-MdmX binding, luminescent assay; inhibition, % at 8 µM; actives 55% (n = 10,000); AID 489028; in the data active = inhibition above about 40%
FLuc counter = full-length luciferase inhibition in Mdm2/MdmX counter-screen | AID 504607 | actives 77% (n = 6,200) | inhibition, % at 8 µM | shares compounds with Mdm2 MdmX PPI | SaOS-2 full-length luciferase counterscreen, luminescence;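 active = mean inhibition at 8 µM reaching about 37%, which flags the compound as non-specific, limit read from the data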;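 also: p53-null SaOS-2 cells with luciferase driven by a doxycycline-inducible promoter; compound on cells about two nights before reading with doxycycline added after day one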
Numbers without * were called inactive. Rows were chosen to be rich in hits. Some 3.7% of all compounds tested hit in one or more screens of this group.

Screening CCn1c(=O)c(C(=O)NNC(=O)c2ccccc2)c(O)c2ccccc21 returned Mdm2 MdmX PPI 50, Beta2AR agonist 6, UPR XBP1 act 0, UPR CHOP act 1, Mdm2 MdmX conf 43* and FLuc counter 54*.
CCCCCc1cc(=O)oc2c(C(CCN3CCCCC3)c3cc(OC)c(OC)c(OC)c3)c(OC)cc(OC)c12 (centres undefined) was read as Mdm2 MdmX PPI 98*, Beta2AR agonist 21, UPR XBP1 act 1, Dynein transport -6.4, UPR CHOP act 7, MDM2 E3 inh 6, Mdm2 MdmX conf 46* and FLuc counter 27.
Screening CC(=O)c1c(C)[nH]c(C(=O)Nc2ccc(Cl)c(S(=O)(=O)N3CCOCC3)c2)c1C returned Mdm2 MdmX PPI 59*, Beta2AR agonist 30, UPR XBP1 act -1, Dynein transport 0.19, UPR CHOP act 1, MDM2 E3 inh -12 and Mdm2 MdmX conf 34.
`COc1ccc(CN2CCc3c([nH]c4ccccc34)C2)cc1Br` gave Mdm2 MdmX PPI 69*, Beta2AR agonist 10, UPR XBP1 act -6, UPR CHOP act 0 and Mdm2 MdmX conf 25.
Screening C[C@@]12C(=O)Nc3ccc(F)cc3C(=O)N1[C@H]1c3cc(Br)ccc3OC[C@@H]1[C@@H]2c1ccccc1 returned Mdm2 MdmX PPI 37, Beta2AR agonist 11, UPR XBP1 act 5 and UPR CHOP act 3.
Screening O=C1c2ccccc2NC(c2cccc(O)c2)N1c1ccccc1 (centres undefined) returned Mdm2 MdmX PPI 19, Beta2AR agonist 14, UPR XBP1 act 1 and UPR CHOP act 2.
Screening Cc1cc(C)n2nc(SCC(=O)N3CCCC(C)C3)nc2n1 (centres undefined) returned Mdm2 MdmX PPI 15, Beta2AR agonist -8, UPR XBP1 act -2 and UPR CHOP act -1.
O=C(Nc1ccccc1O)c1c(O)c2c([nH]c1=O)CCCC2 was read as Mdm2 MdmX PPI -100, Beta2AR agonist 9, UPR XBP1 act 2, Dynein transport 0.063, UPR CHOP act 7 and MDM2 E3 inh -19.
`COc1cccc(/C=C/C(=O)OCC(=O)c2ccc(S(=O)(=O)N3CCCCC3)cc2)c1OC` gave Mdm2 MdmX PPI 13, Beta2AR agonist 1, UPR XBP1 act -4 and UPR CHOP act -1.
CN(CC(=O)Nc1ccc(Cl)c(C(F)(F)F)c1)C(=O)C1CC(=O)N(CCc2ccccc2)C1 (centres undefined) was read as Mdm2 MdmX PPI 51*, Beta2AR agonist -4, UPR XBP1 act -1, UPR CHOP act 2, Mdm2 MdmX conf 42* and FLuc counter 61*.
Screening NS(=O)(=O)c1ccc(Nc2nc3ccccc3nc2NS(=O)(=O)c2cccc([N+](=O)[O-])c2)cc1 returned Mdm2 MdmX PPI -11, Beta2AR agonist -8, UPR XBP1 act 0, Dynein transport -0.64, UPR CHOP act -1 and MDM2 E3 inh -15.
Cc1cccc(/C=N/NC(=O)c2ccncc2)n1 was read as Mdm2 MdmX PPI -7, Beta2AR agonist -3, UPR XBP1 act -6 and UPR CHOP act -2.
CC1CC(C)CN(C(=O)COC(=O)c2ccc3c(c2)OCCO3)C1 (centres undefined) was read as Mdm2 MdmX PPI 11, Beta2AR agonist -16, UPR XBP1 act -2 and UPR CHOP act 1.
Screening N#C/C(=C/c1ccco1)C(N)=S returned Mdm2 MdmX PPI -11, Beta2AR agonist 1, UPR XBP1 act -3, Dynein transport -0.54, UPR CHOP act -1 and MDM2 E3 inh -7.
`COc1ccccc1/C=N/n1c(N)c(C(=O)NC2CCCCC2)c2nc3ccccc3nc21` gave Beta2AR agonist 5, Dynein transport -0.25 and MDM2 E3 inh 14.
Screening Cc1ccc(C(C(=O)NC(C)(C)C)N(CC2CCCO2)C(=O)c2csnn2)cc1 (centres undefined) returned Mdm2 MdmX PPI -8, Beta2AR agonist -1, UPR XBP1 act 2 and UPR CHOP act 1.
O=C(NC(=S)Nc1ccc(-c2ccccc2)cc1)c1ccccc1 was read as Beta2AR agonist 7.
O=Nc1c2cc(-c3ccccc3)[nH]nc-2c2ccccc12 was read as Beta2AR agonist -9, Dynein transport -0.014 and MDM2 E3 inh -79.
O=C(Nc1cccc(-c2csc(Nc3cccc(C(F)(F)F)c3)n2)c1)c1cc([N+](=O)[O-])cc(C(F)(F)F)c1 was read as Mdm2 MdmX PPI 64*, Beta2AR agonist 2, UPR XBP1 act 9, Dynein transport 0.18, UPR CHOP act 24, MDM2 E3 inh 24 and Mdm2 MdmX conf 5.
Cc1ccc(CNC(=O)Cn2ccc3cc(S(=O)(=O)N4CCCC4)ccc32)o1 was read as Mdm2 MdmX PPI 24, Beta2AR agonist 7, UPR XBP1 act -4 and UPR CHOP act -3.
For COc1ccc(C)cc1Nc1n[n+](-c2ccccc2)c(-c2c(Cl)cccc2Cl)s1 the results were Mdm2 MdmX PPI 95*, UPR XBP1 act 5, UPR CHOP act 11, Mdm2 MdmX conf 89* and FLuc counter 55*.
`COc1ccc(Cl)cc1NC(=O)NCC1CCN(Cc2cc(C)ccc2C)CC1` gave Mdm2 MdmX PPI 58*, Beta2AR agonist 23, UPR XBP1 act -2, UPR CHOP act 3 and Mdm2 MdmX conf 36.
CCN(CC)CCOc1ccc(/C(=C(\Cl)c2ccccc2)c2ccccc2)cc1 was read as Mdm2 MdmX PPI 69*, Beta2AR agonist 60*, UPR XBP1 act 2, UPR CHOP act 4 and Mdm2 MdmX conf 30.

From PubChem BioAssay
